Test results from ChEMBL document CHEMBL1129428 (J Med Chem, 1996).

What was measured:
Mus musculus [1] = assay: Anticonvulsant activity after intraperitoneal injection into mice measured in a maximal electroshock scree (MES) screen; assay type: functional
Mus musculus [2] = assay: Compound was tested for anticonvulsant activity after intraperitoneal injection into mice by using MES screen test after 1 hr; assay type: functional; conditions: ip
Method in brief: (§1)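 Quantitative intraperitoneal mouse testing in the MES, scPTZ or rotorod neurotoxicity screens at the peak time given for each compound (0.25–2 h). ED50 or TD50 reported in mg/kg with 95% CI and slope (SE).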

Mus musculus [3] = assay: Anticonvulsant activity after intraperitoneal injection into mice by using MES screen test after 0.5 hr; assay type: functional
Mus musculus [4] = assay: Anticonvulsant activity after intraperitoneal injection into mice by using scPTZ screen after 0.5 hr; assay type: functional
Mus musculus [5] = assay: Anticonvulsant activity after intraperitoneal injection into mice by using scPTZ screen test after 4 hr; assay type: functional
[6] = Partition coefficient (logP); assay type: physicochemical; conditions: octanol/water
Method in brief: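 Partition between 1-octanol and buffer at pH 7.4, with solutions prepared in 1-octanol before buffer is added. Quantified by UV, using λmax and ε values measured in 1-octanol.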

Rattus norvegicus [7] = assay: Compound was tested for anticonvulsant activity after Oral Administration into Rats by using MES screen test after 0.25h,dose 50 mg/kg; number of rats out of four which were protected; assay type: functional
Method in brief: (§2)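 Rats received the compound orally. […] Rats were tested in the MES screen at 0.25, 0.5, 1, 2 and 4 h. Each value is the number of rats protected out of 4. The test followed NINDS procedures.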

[8] = Protection index = TD50/ED50; assay type: ADME; conditions: read-out: PI
Rattus norvegicus [9] = assay: Compound was tested for anticonvulsant activity after Oral Administration into Rats by using MES screen test after 1h,dose 50 mg/kg; number of rats out of four which were protected; assay type: functional; method in brief: as §2
[10] = Compound was tested for toxicity after oral administration in rat by using neurotoxicity screen test after 0.25-24 hr; assay type: organism-based; conditions: in vivo
Method in brief: (§3)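 Rat neurotoxicity after oral dosing, observed at 0.25, 0.5, 1, 2, 4, 6, 8 and 24 h (8 h omitted for one compound).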

Rattus norvegicus [11] = assay: Compound was tested for anticonvulsant activity after Oral Administration into Rats by using MES screen test after 4h,dose 50 mg/kg; number of rats out of four which were protected; assay type: functional; method in brief: as §2
Rattus norvegicus [12] = assay: Compound was tested for anticonvulsant activity after Oral Administration into Rats by using MES screen test after 2h,dose 50 mg/kg; number of rats out of four which were protected; assay type: functional; method in brief: as §2
Mus musculus [13] = assay: Compound was tested for anticonvulsant activity after intraperitoneal injection into mice by using scPTZ screen test after 0.5 hr; assay type: functional; conditions: ip
Method in brief: (§4)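 Mice injected intraperitoneally at 30, 100 and 300 mg/kg and examined 0.5 and 4 h afterwards. Each entry is the minimum dose giving activity (MES protection, scPTZ protection, or rotorod failure for neurotoxicity) in half or more of the mice. Activity is called absent if nothing occurs at 300 mg/kg.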

Rattus norvegicus [14] = assay: Compound was tested for anticonvulsant activity after Oral Administration into Rats by using MES screen test after 0.5h,dose 50 mg/kg; number of rats out of four which were protected; assay type: functional; method in brief: as §2
[15] = Compound was tested for […] after intraperitoneal injection into mice by using neurotoxicity screen test after 2 hr; assay type: organism-based; conditions: mouse, in vivo, ip; method in brief: as §1
Rattus norvegicus [16] = assay: Compound was tested for anticonvulsant activity after Oral Administration into rat by using MES screen test after 4 hr; assay type: functional
Method in brief: (§5)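 Rats dosed orally, typically at 50 mg/kg first, then mostly 12.5 mg/kg (some compounds at 30 mg/kg), and tested by maximal electroshock. Four rats per compound, scored at 0.25, 0.5, 1, 2 and 4 h as the number of rats protected out of 4.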

Mus musculus [17] = assay: Toxicity after intraperitoneal injection into mice by using toxicity screen test after 0.5 hr; assay type: organism-based; conditions: in vivo, ip; method in brief: as §4
[18] = Protection index = TD50/ED50 (MES); conditions: mouse, in vivo; read-out: PI
Rattus norvegicus [19] = assay: Compound was tested for anticonvulsant activity after Oral Administration into Rats by using MES screen test after 0.5h,dose 12.50 mg/kg; number of rats out of four which were protected; assay type: functional; conditions: dose 12.5 mg/kg; method in brief: as §2
Rattus norvegicus [20] = assay: Compound was tested for anticonvulsant activity after Oral Administration into Rats by using MES screen test after 2h,dose 12.50 mg/kg; number of rats out of four which were protected; assay type: functional; conditions: dose 12.5 mg/kg; method in brief: as §2
Rattus norvegicus [21] = assay: Compound was tested for anticonvulsant activity after Oral Administration into Rats by using MES screen test after 0.25h,dose 12.50 mg/kg; number of rats out of four which were protected; assay type: functional; conditions: dose 12.5 mg/kg; method in brief: as §2
Mus musculus [22] = assay: Compound was tested for toxicity after intraperitoneal injection into mice by using toxicity screen test after 4 hr; assay type: organism-based; conditions: in vivo, ip; method in brief: as §4
Rattus norvegicus [23] = assay: Compound was tested for anticonvulsant activity after Oral Administration into Rats by using MES screen test after 1h,dose 12.50 mg/kg; number of rats out of four which were protected; assay type: functional; conditions: dose 12.5 mg/kg; method in brief: as §2
Mus musculus [24] = assay: Compound was tested for anticonvulsant activity after intraperitoneal injection into mice by using MES screen test after 0.5 hr; assay type: functional; conditions: ip; method in brief: as §4
[25] = Compound was tested for toxicity after intraperitoneal injection into mice by using neurotoxicity screen test after 1 hr; assay type: organism-based; conditions: mouse, in vivo, ip; method in brief: as §1
Rattus norvegicus [26] = assay: Compound was tested for anticonvulsant activity after Oral Administration into Rats by using MES screen test after 4h,dose 12.50 mg/kg; number of rats out of four which were protected; assay type: functional; conditions: dose 12.5 mg/kg; method in brief: as §2
Rattus norvegicus [27] = assay: Compound was tested for anticonvulsant activity after Oral Administration into Rats by using MES screen test after 4h,dose 12.5 mg/kg; number of rats out of four which were protected; assay type: functional; method in brief: as §2
Rattus norvegicus [28] = assay: Anticonvulsant activity after oral administration into rats; assay type: functional; set-up: concentration or dose not given beside the values
[29] = Compound was tested for toxicity after oral administration in rat by using neurotoxicity screen test after 2 hr; assay type: organism-based; conditions: in vivo; method in brief: as §3
Rattus norvegicus [30] = assay: Compound was tested for anticonvulsant activity after Oral Administration into Rats by using MES screen test after 2h,dose 12.5 mg/kg; number of rats out of four which were protected; assay type: functional; method in brief: as §2
Rattus norvegicus [31] = assay: Compound was tested for anticonvulsant activity after Oral Administration into Rats by using MES screen test after 0.25h,dose 12.5 mg/kg; No activity was demonstarted; assay type: functional, organism-based; set-up: dose 12.5 mg/kg; method in brief: as §2
[32] = Compound was tested for toxicity after oral administration in rat by using neurotoxicity screen test after 4 hr; assay type: organism-based; conditions: in vivo; method in brief: as §3
Mus musculus [33] = assay: Compound was tested for anticonvulsant activity after intraperitoneal injection into mice by using scPTZ screen test after 1 hr; assay type: functional; conditions: ip; method in brief: as §1
Rattus norvegicus [34] = assay: Compound was tested for anticonvulsant activity after Oral Administration into Rats by using MES screen test after 1h,dose 12.5 mg/kg; number of rats out of four which were protected; assay type: functional; method in brief: as §2
Rattus norvegicus [35] = assay: Compound was tested for anticonvulsant activity after Oral Administration into rat by using MES screen test after 2 hr; assay type: functional; method in brief: as §5
[36] = Compound was tested for toxicity after intraperitoneal injection into mice by using neurotoxicity screen test after 2 hr; assay type: organism-based; conditions: mouse, in vivo, ip; method in brief: as §1
Rattus norvegicus [37] = assay: Compound was tested for anticonvulsant activity after Oral Administration into Rats by using MES screen test after 0.25h,dose 12.5 mg/kg; number of rats out of four which were protected; assay type: functional; method in brief: as §2
Mus musculus [38] = assay: Compound was tested for anticonvulsant activity after intraperitoneal injection into mice by using scPTZ screen test after 0.25 hr; assay type: functional; conditions: ip; method in brief: as §1
Mus musculus [39] = assay: Anticonvulsant activity after intraperitoneal injection into mice by using MES screen test after 0.25 hr; assay type: functional

| SMILES | logP [6] | Dose (Mus musculus [1]) | ED50 (Mus musculus [2]) | Dose (Mus musculus [3]) | Dose (Mus musculus [4]) | Dose (Mus musculus [5]) | TD50 at 2 h [15] | ED50 (Rattus norvegicus [16]) | Dose (Mus musculus [17]) | Activity (Rattus norvegicus [19]) | Activity (Rattus norvegicus [20]) | Activity (Rattus norvegicus [21]) | Dose (Mus musculus [22]) | Activity (Rattus norvegicus [23]) | ED50 (Mus musculus [24]) | TD50 at 1 h [25] | Activity (Rattus norvegicus [26]) | Activity (Rattus norvegicus [27]) | Activity (Rattus norvegicus [28]) | Activity (Rattus norvegicus [30]) | further results |
| --- | --- | --- | --- | --- | --- | --- | --- | --- | --- | --- | --- | --- | --- | --- | --- | --- | --- | --- | --- | --- | --- |
| NC(=O)N/N=C/c1ccc(Oc2cc(F)cc(F)c2)cc1 | – | 30 mg/kg | – | 30 mg/kg | 100 mg/kg | – | – | – | 300 mg/kg | 3 | 4 | 1 | 300 mg/kg | 4 | 12.3 mg/kg | 68.8 mg/kg | 4 | – | – | – | selectivity ratio [18]: 5.58 |
| NC(=O)N/N=C/c1ccc(Oc2c(F)cccc2F)cc1 | – | 30 mg/kg | – | 30 mg/kg | 300 mg/kg | 300 mg/kg | 125 mg/kg | 5.53 mg/kg | 300 mg/kg | – | – | – | 300 mg/kg | – | – | – | – | 4 | 2 | 4 | TD50 at 2 h [29]: > 500 mg/kg; Activity (Rattus norvegicus [31]): No activity |
| Cc1ccc(Oc2ccc(/C=N/NC(N)=O)cc2)c(C)c1 | – | 30 mg/kg | – | 30 mg/kg | 30 mg/kg | 30 mg/kg | – | – | 300 mg/kg | 4 | 4 | 1 | 100 mg/kg | 4 | 4.6 mg/kg | 37 mg/kg | 4 | – | – | – | ED50 (Mus musculus [38]): 33.6 mg/kg |

Second part, led by results:

| logP [6] | SMILES | Dose (Mus musculus [1]) | ED50 (Mus musculus [2]) | Dose (Mus musculus [3]) | Dose (Mus musculus [4]) | Dose (Mus musculus [5]) | TD50 at 2 h [15] | ED50 (Rattus norvegicus [16]) | Dose (Mus musculus [17]) | Activity (Rattus norvegicus [19]) | Activity (Rattus norvegicus [20]) | Activity (Rattus norvegicus [21]) | Dose (Mus musculus [22]) | Activity (Rattus norvegicus [23]) | ED50 (Mus musculus [24]) | TD50 at 1 h [25] | Activity (Rattus norvegicus [26]) | Activity (Rattus norvegicus [27]) | Activity (Rattus norvegicus [28]) | Activity (Rattus norvegicus [30]) | further results |
| --- | --- | --- | --- | --- | --- | --- | --- | --- | --- | --- | --- | --- | --- | --- | --- | --- | --- | --- | --- | --- | --- |
| 2.76 | NC(=O)N/N=C/c1ccc(Oc2ccc(F)c(F)c2)cc1 | 30 mg/kg | 14.5 mg/kg | 100 mg/kg | 30 mg/kg | 300 mg/kg | 94.8 mg/kg | 2.37 mg/kg | – | – | – | – | – | – | – | – | – | – | – | – | Activity (Rattus norvegicus [7]): 2; selectivity ratio [8]: 1.3; Activity (Rattus norvegicus [9]): 4; TD50 [10]: > 500 mg/kg; Activity (Rattus norvegicus [11]): 4; Activity (Rattus norvegicus [12]): 4; ED50 (Mus musculus [13]): 72.8 mg/kg; Activity (Rattus norvegicus [14]): 4 |
| 2.8 | NC(=O)N/N=C/c1ccc(Sc2ccc(F)cc2)cc1 | 30 mg/kg | 12.4 mg/kg | 30 mg/kg | 30 mg/kg | – | – | – | 300 mg/kg | – | – | – | 100 mg/kg | – | – | – | – | 4 | 3 | 4 | TD50 at 4 h [32]: 183 mg/kg; ED50 (Mus musculus [33]): > 120 mg/kg; Activity (Rattus norvegicus [34]): 4; ED50 (Rattus norvegicus [35]): 4.98 mg/kg; TD50 at 2 h [36]: 88 mg/kg; Activity (Rattus norvegicus [37]): 1 |
| 2.2 | NC(=O)N1c2ccccc2C=Cc2ccccc21 [CARBAMAZEPINE] | 100 mg/kg | – | 30 mg/kg | 100 mg/kg | 300 mg/kg | – | – | 100 mg/kg | – | – | – | 300 mg/kg | – | – | – | – | – | – | – | ED50 (Mus musculus [39]): 9.85 mg/kg; ED50 (Mus musculus [38]): > 50 mg/kg |
